This is a sample that favours compounds with a hit; in the whole collection about 2% have one here.
Granule exo inh – lytic granule exocytosis inhibition | AID 651702 | TALL-104 LAMP-1 surface exposure, flow cytometry; cells stimulated with thapsigargin and PMA | inhibition, % at 10 µM | hit rate 0.66% among 360,000;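 active means inhibition above about 55%, limit read from the data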
VLA-4 inh – inhibition in a human VLA-4 binding assay | VLA-4 expressing cells, ligand binding flow cytometry | inhibition, % (about 7 µM as worked out from the volumes in the protocol) | hit rate 0.2% among 330,000; in the data active means inhibition above about 50%
FGF22 binding – shifts melting point of recombinant human FGF22 | Q9HCT0 | recombinant FGF22 thermal shift, SYPRO orange fluorescence; percent of sucrose octasulfate shift, DMSO zero | activity (Tm shift, normalised), % at 9.99 µM | hit rate 1.5% among 340,000 | AID 651658;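 active means mean Tm shift, scaled 0 neutral to 100 positive control, at about 1.3% or above, every replicate too, limit read from the data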
Target sequence (Q9HCT0 whole entry, looked up): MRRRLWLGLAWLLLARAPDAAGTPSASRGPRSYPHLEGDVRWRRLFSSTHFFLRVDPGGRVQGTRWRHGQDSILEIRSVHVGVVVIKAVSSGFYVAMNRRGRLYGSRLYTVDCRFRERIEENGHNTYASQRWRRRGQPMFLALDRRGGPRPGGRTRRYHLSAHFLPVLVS
DAGLB inhibitor – diacylglycerol lipase beta (human) inhibition; Q8NCG7; HEK293T DAGLB membrane lysate, EnzChek fluorogenic substrate; inhibition, % at 5.17 µM; hit rate 0.059% among 340,000; AID 504411; in the data active means inhibition above about 34%;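 further: 0% = enzyme with vehicle and 100% = wells lacking enzyme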
ABCB6 inh MLPCN – human ABCB6 transporter inhibition. Q9NP58. K562-ABCB6 porphyrin accumulation, flow cytometry, 1 h; active compounds read low. fluorescence ratio to DMSO, % at 10 µM. hit rate 0.19% among 360,000;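 active means fluorescence ratio to DMSO below 75%, the collection mean minus 3 SD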;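 further: signal is porphyrin accumulated inside mitochondria; 100% equals median channel fluorescence of DMSO control wells; lower ratio means ABCB6 inhibition with less porphyrin fluorescence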
MT1-MMP act inh – blocks activation of human MT1-MMP | P50281 | HT1080 RFP-PRO-GFP cells, GFP/RFP ratio fluorescence, overnight; percent of plate control window, DMSO zero | GFP/RFP ratio change, % at 20 µM | hit rate 0.061% among 360,000;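 active means GFP/RFP ratio change of at least 30% with cell ATP level not reduced by more than half and red fluorescence within 50% of control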
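Material – HT1080 RFP-PRO-GFP cells · Control set – DMSO wells and RFP-L50D-GFP cells · Incubation – overnight cell settling, then overnight compound exposure, 37 °C, 5% CO2 · Compound dosing – single-point 20 µM compound, 1% DMSO · Read-out – GFP/RFP fluorescence ratio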
VLA-4 allo CP – human VLA-4 allosteric modulation in cherry picked compounds; shares compounds with VLA-4 inh; U937 cells, HUTS-21 LIBS mAb binding, flow cytometry; LDV ligand present at threefold Kd; inhibition, % at 6.7 µM; hit rate 2% among 1,300; AID 2813; in the data active means inhibition above about 40%;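 further: 0% = ligand without compound and 100% = no ligand background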
* hit, by the source's call; x = no result shown.

SMILES | Granule exo inh | VLA-4 inh | FGF22 binding | DAGLB inhibitor | ABCB6 inh MLPCN | MT1-MMP act inh | VLA-4 allo CP
O=C(NCc1ccco1)/C(=C/c1ccc(C(F)(F)F)cc1)c1nc2ccccc2[nH]1 | 4.5 | -0.6 | x | 5.7 | 109.0 | -20.3 | x
O=C1C2CCCCN2C(=O)N1CCN1CCN(c2ccc([N+](=O)[O-])cc2)CC1 (stereo not given) | 4.3 | 93.2* | x | -1.3 | 103.0 | 3.2 | 2.7
NC(=O)c1ccccc1OCC(=O)NS(=O)(=O)c1ccccc1 | -0.9 | -6.7 | x | -1.5 | 108.0 | -8.3 | x
COc1ccc(-c2cc(=O)oc3cc(OCC(=O)NCc4ccccn4)ccc23)cc1 | -5.6 | 2.8 | 0.1 | -2.9 | 98.0 | 0.4 | x
CCOC(=O)c1c(NC(=O)COC(=O)CNC(=O)c2ccc(Cl)cc2Cl)sc(C(=O)N(C)C)c1C | 15.1 | 51.6* | x | -3.1 | 98.0 | 2.7 | 0.7
COc1ccc(OC)c(/C=N/c2c(-c3ccc(O)c(OC)c3)nc3ccccn23)c1 | 0.2 | 50.6* | 0.2 | -1.2 | 368.0 | 3.0 | 5.4
COCCNC(=O)/C(C#N)=C/c1ccc(C(=O)O)cc1 | -0.8 | 1.6 | 0.0 | -1.0 | 96.0 | 1.0 | 7.2
CCOC(=O)C1(Cc2ccccc2Cl)CCN(S(=O)(=O)N(C)C)CC1 | 2.1 | 11.4 | 0.0 | -2.6 | 104.0 | 0.4 | x
Cn1cccc1C(=O)NC(=O)COC(=O)CNS(=O)(=O)c1ccc(Br)cc1 | 1.6 | -0.9 | x | -7.6 | 103.0 | 2.1 | x
COc1ccc(-n2c(Cc3cc(=O)[nH]c(=O)[nH]3)nnc2SCc2ccccc2)cc1 | -1.1 | 51.1* | x | -0.9 | 100.0 | -6.4 | 4.7
O=C(CSc1nnc(-c2ccccc2Cl)o1)Oc1ccc(Br)cc1 | -1.3 | 91.0* | x | -0.6 | 104.0 | -1.1 | 8.8
CCCNC(=O)[C@@H]1[C@@H](CO)[C@@H]2Cn3c(ccc(-c4ccccc4)c3=O)[C@@H]2N1C(=O)c1ccccc1F | x | x | -0.1 | x | x | x | x
O=C(NCCCn1ccnc1)C(=O)NCC(c1cccnc1)N1CCN(c2ccccc2)CC1 (stereo not given) | -0.4 | 57.2* | 0.2 | 1.0 | 100.0 | 1.9 | -6.8
CC12CCC(=O)C=C1CCC1C2C(O)CC2(C)C1CCC2(O)C(=O)CO (stereo not given) | -0.6 | 6.1 | 0.2 | -0.2 | 96.0 | 0.1 | -184.1
C[C@H](CO)N1C[C@H](C)[C@H](CN(C)C(=O)Nc2cccc3ccccc23)Oc2ccc(NS(=O)(=O)c3ccc(Cl)cc3)cc2C1=O | x | x | -0.3 | x | x | x | x
CC(=O)Nc1ccc(NC(=O)C2(C)Cc3c(-c4cccc(C(F)(F)F)c4)ccnc3O2)cc1 (stereo not given) | -0.9 | x | -0.4 | x | 98.0 | 1.5 | x
COCCCC1CCN(Cc2nc(-c3ccccc3)no2)CC1 | 7.9 | 42.3 | 0.2 | -1.0 | 96.0 | 2.5 | 7.0
Cc1noc(C)c1NC(=O)Nc1ccc2c(c1)C(=O)N([C@@H](C)CO)C[C@H](C)[C@H](CN(C)C(=O)Nc1cccc3ccccc13)O2 | x | x | 0.1 | x | x | x | x
O=S(=O)(Nc1ncccn1)c1ccccc1 | 4.6 | 15.3 | -0.2 | -2.0 | 96.0 | 0.8 | 3.1
CCN1CCN(C(=O)c2cc(S(=O)(=O)Nc3ccc(S(C)(=O)=O)cc3)ccc2Cl)CC1 | 45.8 | 0.0 | 0.0 | 2.0 | 98.0 | 1.3 | x
COc1ccc(S(=O)(=O)Nc2ccc3c(c2)C(=O)N([C@@H](C)CO)C[C@H](C)[C@H](CN(C)S(=O)(=O)c2ccccc2)OCCCC[C@@H](C)O3)cc1 | x | x | -0.3 | x | x | x | x
CN(CCc1ccccn1)C(=O)CCc1nnc(CCCc2ccccc2)o1 | -0.2 | -4.9 | -0.1 | 0.2 | 88.0 | -3.9 | x
CCN(CC)C(=O)C1CCCN(c2ccc([N+](=O)[O-])cc2[N+](=O)[O-])C1 (stereo not given) | -1.9 | -0.5 | 0.0 | 1.0 | 100.0 | 4.0 | x
CCC(Sc1ccc2nnc(-c3ccc(OC)c(OC)c3)n2n1)C(=O)O (stereo not given) | 3.8 | 7.4 | -0.1 | 2.7 | 96.0 | 8.0 | 0.4
CCOC(=O)N1CCN(S(=O)(=O)c2cc(-c3nn4c(C)nnc4c4ccccc34)ccc2C)CC1 | 7.1 | -3.3 | x | 1.3 | 83.0 | 9.8 | -2.2
SMILES | Granule exo inh | VLA-4 inh | FGF22 binding | DAGLB inhibitor | ABCB6 inh MLPCN | MT1-MMP act inh | VLA-4 allo CP
CCOC(=O)c1cccc(NC(=O)CN(c2ccc(C)cc2)S(=O)(=O)c2c(C)n[nH]c2C)c1 | -2.6 | 57.1* | x | 2.4 | 116.0 | -2.3 | -6.7
CC(=O)n1cc([C@@H]2C=C(C(=O)N3CCN(Cc4ccccc4)CC3)O[C@H](OCCCCO)C2)c2ccccc21 | x | x | -0.6 | x | x | x | x
COC(=O)c1sc(NC(=O)C2c3ccccc3Oc3ccccc32)c(C(=O)OC)c1C | -1.4 | 0.3 | x | -4.1 | 101.0 | -3.2 | -2.1
CO[C@@H]1CN(C)C(=O)c2cc(NC(C)=O)ccc2OC[C@@H](C)N(C(=O)c2ccccn2)C[C@H]1C | x | x | 0.0 | x | x | x | x
Cc1ccc(NC(=O)Cn2c(=O)oc3ccccc32)c(C)c1 | -1.7 | 1.6 | -0.3 | -1.3 | 100.0 | 4.9 | -10.8
Cn1cccc1C(=O)NC(=O)COC(=O)c1ccccc1O | -3.6 | 55.0* | x | 3.2 | 99.0 | 1.2 | 3.3
Cc1cccc(N(CC(=O)Nc2c(C)n(C)n(-c3ccccc3)c2=O)S(C)(=O)=O)c1 | 0.4 | 0.0 | x | -0.5 | 93.0 | -1.5 | -3.9
Cc1cc(C(=O)NNC(=O)C2CCCC2)c(C)o1 | -1.5 | 70.4* | -0.1 | 2.2 | 93.0 | 4.0 | -4.2
CN1C(=O)C(C)(C)c2cc(S(=O)(=O)N3CCN(c4ccccc4F)CC3)ccc21 | 1.0 | -5.3 | -0.1 | 0.1 | 96.0 | -0.4 | 2.9
C=CCNC(=O)Cn1c(=O)c2c(ncn2CCC(C)C)n(Cc2ccccc2)c1=O | 1.1 | 49.8* | 0.1 | -0.6 | 98.0 | -1.7 | -1.1
C[C@H](CO)N1C[C@H](C)[C@H](CN(C)C(=O)C2CC2)Oc2cc(-c3cccc(F)c3)ccc2S1(=O)=O | x | x | -0.1 | x | x | x | x
O=C(COc1ccccc1)NCc1nnc2c3ccccc3c(-c3ccccc3)nn12 | -5.8 | 55.7* | x | -0.4 | 100.0 | 4.5 | 0.6
CN1CCN(C(=O)C[C@H]2C[C@H]3c4cc(NC(=O)Cc5ccncc5)ccc4O[C@H]3[C@@H](CO)O2)CC1 | x | x | 0.0 | x | x | x | x
O=C(CCCOc1ccc(Br)cc1)Nc1ccc(S(=O)(=O)N2CCOCC2)cc1 | -0.5 | -10.9 | 1.1 | -2.6 | 96.0 | -2.4 | x
C[C@H]1CN([C@@H](C)CO)C(=O)c2ccccc2-c2ccccc2CO[C@@H]1CN(C)C(=O)Nc1cccc(F)c1 | x | x | -0.1 | x | x | x | x
COc1cccc(-n2c(Cc3cc(=O)[nH]c(=O)[nH]3)nnc2SCC(=O)N2CCCCC2)c1 | 0.1 | 8.8 | 0.1 | -3.0 | 99.0 | -0.2 | -1.5
COc1ccc(S(=O)(=O)N(C)C[C@@H]2Oc3ccc(NS(=O)(=O)c4ccc(Cl)cc4)cc3C(=O)N([C@@H](C)CO)C[C@@H]2C)cc1 | x | x | -0.3 | x | x | x | x
C=CCN1c2ccccc2[C@]23C[C@@H](C(=O)OC)N(C(=O)c4ccc(Br)cc4)C2=NC(C(=O)OC)=C(C(=O)OC)[C@H]13 | -16.2 | 51.2* | -0.2 | 0.4 | 92.0 | -0.2 | 12.3
CC(=O)OCC(=O)C1(O)CCC2C3CCC4=CC(=O)CCC4(C)C3C(O)CC21C (stereo not given) | -1.2 | x | -0.1 | 3.1 | 97.0 | -0.5 | x
